Assay results reported in ChEMBL document CHEMBL1681781, “Structure based design and syntheses of amino-1H-pyrazole amide derivatives as selective Raf kinase inhibitors in melanoma cells” (Bioorg Med Chem, 2011).

How the values were obtained:
[1] = biological target: T1, Dual specificity mitogen-activated protein kinase kinase 1 (Homo sapiens, UniProt Q02750); test: inhibition of MEK1
[2] = biological target: T2, Glycogen synthase kinase-3 beta (Homo sapiens, UniProt P49841); test: inhibition of GSK3-beta at 10 uM
[3] = biological target: T3, Fibroblast growth factor receptor 3 (Homo sapiens, UniProt P22607); test: inhibition of FGFR3
[4] = biological target: T4, BDNF/NT-3 growth factors receptor (Homo sapiens, UniProt Q16620); test: inhibition of TRKB at 10 uM
[5] = biological target: T3, Fibroblast growth factor receptor 3; conditions: 10 uM
[6] = biological target: ALK tyrosine kinase receptor (Homo sapiens) (UniProt Q9UM73); conditions: 10 uM
[7] = tested on: Serine/threonine-protein kinase B-raf (Homo sapiens), P15056 [V600E]; test: Inhibition of b-Raf V599E mutant at 10 uM
[8] = biological target: T5, Proto-oncogene tyrosine-protein kinase Src (Homo sapiens, UniProt P12931); test: Inhibition of c-Src
[9] = biological target: T6, Hepatocyte growth factor receptor (Homo sapiens, UniProt P08581); conditions: 10 uM
[10] = biological target: T7, Ribosomal protein S6 kinase beta-1 (Homo sapiens, UniProt P23443); test: inhibition of p70S6K at 10 uM
[11] = biological target: T8, Vascular endothelial growth factor receptor 2 (Homo sapiens, UniProt P35968); test: inhibition of KDR at 10 uM
T8 sequence (P35968 whole entry): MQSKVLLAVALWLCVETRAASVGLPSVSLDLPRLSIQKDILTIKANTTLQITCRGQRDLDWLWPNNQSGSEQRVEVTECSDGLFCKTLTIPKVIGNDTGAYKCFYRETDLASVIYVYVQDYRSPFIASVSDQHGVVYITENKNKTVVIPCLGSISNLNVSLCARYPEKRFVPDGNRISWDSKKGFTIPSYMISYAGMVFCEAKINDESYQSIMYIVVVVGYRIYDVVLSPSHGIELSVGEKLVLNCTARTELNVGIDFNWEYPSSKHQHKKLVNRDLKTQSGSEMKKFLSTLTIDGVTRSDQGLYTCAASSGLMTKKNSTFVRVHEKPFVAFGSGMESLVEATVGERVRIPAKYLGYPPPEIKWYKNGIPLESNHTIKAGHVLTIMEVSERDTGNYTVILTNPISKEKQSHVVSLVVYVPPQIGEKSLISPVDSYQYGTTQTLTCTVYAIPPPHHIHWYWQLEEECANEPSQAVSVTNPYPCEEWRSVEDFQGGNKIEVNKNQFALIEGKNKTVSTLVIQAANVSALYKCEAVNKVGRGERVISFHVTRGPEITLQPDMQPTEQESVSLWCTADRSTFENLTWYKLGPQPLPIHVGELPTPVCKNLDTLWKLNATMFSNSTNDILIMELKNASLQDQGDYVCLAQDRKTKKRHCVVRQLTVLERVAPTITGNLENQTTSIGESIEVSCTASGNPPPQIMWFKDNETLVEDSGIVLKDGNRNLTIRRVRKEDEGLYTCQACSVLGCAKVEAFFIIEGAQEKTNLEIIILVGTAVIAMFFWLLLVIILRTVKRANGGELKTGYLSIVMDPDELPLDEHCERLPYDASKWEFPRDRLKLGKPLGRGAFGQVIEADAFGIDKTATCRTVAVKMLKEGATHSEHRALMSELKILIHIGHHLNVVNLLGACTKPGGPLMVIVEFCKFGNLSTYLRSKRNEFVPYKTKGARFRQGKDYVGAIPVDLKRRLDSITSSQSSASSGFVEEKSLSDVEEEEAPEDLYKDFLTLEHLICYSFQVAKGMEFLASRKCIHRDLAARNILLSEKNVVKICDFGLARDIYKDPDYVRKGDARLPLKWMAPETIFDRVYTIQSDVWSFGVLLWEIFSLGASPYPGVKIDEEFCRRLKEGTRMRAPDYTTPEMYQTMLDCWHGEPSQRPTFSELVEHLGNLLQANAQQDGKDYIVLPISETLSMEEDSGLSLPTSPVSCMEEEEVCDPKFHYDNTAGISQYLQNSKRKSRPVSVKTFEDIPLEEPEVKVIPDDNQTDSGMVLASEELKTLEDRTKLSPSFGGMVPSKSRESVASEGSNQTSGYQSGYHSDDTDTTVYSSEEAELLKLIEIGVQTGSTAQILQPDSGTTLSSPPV

[12] = biological target: Receptor-type tyrosine-protein kinase FLT3 (Homo sapiens) (UniProt P36888); conditions: 10 uM
[13] = biological target: T9, Serine/threonine-protein kinase PLK1 (Homo sapiens, UniProt P53350); test: inhibition of PLK1 at 10 uM
T9 sequence (P53350 whole entry): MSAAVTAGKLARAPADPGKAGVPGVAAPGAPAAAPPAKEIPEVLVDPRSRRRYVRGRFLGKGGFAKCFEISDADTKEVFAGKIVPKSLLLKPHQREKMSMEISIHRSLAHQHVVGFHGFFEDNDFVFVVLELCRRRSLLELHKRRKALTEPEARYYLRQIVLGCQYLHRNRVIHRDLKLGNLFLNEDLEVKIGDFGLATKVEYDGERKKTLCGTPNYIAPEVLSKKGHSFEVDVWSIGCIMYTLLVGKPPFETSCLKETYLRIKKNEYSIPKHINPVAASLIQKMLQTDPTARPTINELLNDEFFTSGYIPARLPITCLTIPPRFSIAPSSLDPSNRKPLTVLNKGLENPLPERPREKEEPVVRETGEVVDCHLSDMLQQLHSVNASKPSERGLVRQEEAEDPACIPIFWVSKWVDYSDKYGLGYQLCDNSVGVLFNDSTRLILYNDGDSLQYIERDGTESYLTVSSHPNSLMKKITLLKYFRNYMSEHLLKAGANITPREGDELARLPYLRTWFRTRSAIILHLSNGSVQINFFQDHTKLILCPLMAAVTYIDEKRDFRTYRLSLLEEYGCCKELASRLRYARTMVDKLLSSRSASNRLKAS

[14] = biological target: Serine/threonine-protein kinase mTOR (Homo sapiens, UniProt P42345); test: inhibition of mTOR at 10 uM
[15] = biological target: T10, Mitogen-activated protein kinase 10 (Homo sapiens, UniProt P53779); test: inhibition of JNK3
T10 sequence (P53779 whole entry): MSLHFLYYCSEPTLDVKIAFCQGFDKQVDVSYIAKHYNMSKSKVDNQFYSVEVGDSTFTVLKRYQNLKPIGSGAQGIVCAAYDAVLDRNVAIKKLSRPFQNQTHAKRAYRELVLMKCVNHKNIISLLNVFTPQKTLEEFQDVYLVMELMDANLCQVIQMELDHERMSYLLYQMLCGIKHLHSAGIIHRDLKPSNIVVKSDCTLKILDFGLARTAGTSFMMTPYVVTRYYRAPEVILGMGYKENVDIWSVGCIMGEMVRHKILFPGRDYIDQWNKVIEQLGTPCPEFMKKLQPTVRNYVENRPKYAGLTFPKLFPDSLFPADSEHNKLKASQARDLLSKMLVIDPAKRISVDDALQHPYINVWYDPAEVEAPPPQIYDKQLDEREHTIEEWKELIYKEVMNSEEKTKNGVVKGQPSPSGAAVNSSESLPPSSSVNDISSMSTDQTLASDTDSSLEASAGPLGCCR

[16] = biological target: Cyclin-dependent kinase 1/cyclin B (Homo sapiens) (UniProt P06493+P14635+Q8WWL7+O95067); test: Inhibition of CDK1/cyclin B at 10 uM; format: protein-complex assay
[17] = biological target: Cyclin-dependent kinase 2/cyclin E (Homo sapiens) (UniProt P24864+P24941+O96020); test: Inhibition of CDK2/cyclin E at 10 uM; format: protein-complex assay
[18] = biological target: T10, Mitogen-activated protein kinase 10; conditions: 10 uM
[19] = biological target: RAF proto-oncogene serine/threonine-protein kinase (Homo sapiens, UniProt P04049); test: inhibition of RAF1 assessed as [33P]gamma-ATP incorporation into substrate at 10 uM after 40 mins by scintillation counting
Aurora kinase A = Aurora kinase A (Homo sapiens, UniProt O14965); test: Inhibition of Aurora A kinase
[20] = biological target: Tyrosine-protein kinase JAK3 (Homo sapiens) (UniProt P52333); test: inhibition of JAK3 at 10 uM
[21] = biological target: Aurora kinase A (Homo sapiens) (UniProt O14965); test: Inhibition of Aurora A kinase at 10 uM
[22] = inhibition of PKA
HS27 = test: Antiproliferative activity against human HS27 cells assessed as growth inhibition after 24 hrs by MTT assay; format: functional; conditions: HS27, 24 h
[23] = tested on: RAC-alpha serine/threonine-protein kinase (Homo sapiens), P31749 [S473D]; test: Inhibition of AKT1 PH S473D mutant at 10 uM
[24] = biological target: Focal adhesion kinase 1 (Homo sapiens) (UniProt Q05397); test: Inhibition of FAK at 10 uM
[25] = biological target: T5, Proto-oncogene tyrosine-protein kinase Src; conditions: 10 uM
[26] = biological target: T11, Macrophage-stimulating protein receptor (Homo sapiens, UniProt Q04912); test: inhibition of RON
T11 sequence (Q04912 25-304 limits assumed): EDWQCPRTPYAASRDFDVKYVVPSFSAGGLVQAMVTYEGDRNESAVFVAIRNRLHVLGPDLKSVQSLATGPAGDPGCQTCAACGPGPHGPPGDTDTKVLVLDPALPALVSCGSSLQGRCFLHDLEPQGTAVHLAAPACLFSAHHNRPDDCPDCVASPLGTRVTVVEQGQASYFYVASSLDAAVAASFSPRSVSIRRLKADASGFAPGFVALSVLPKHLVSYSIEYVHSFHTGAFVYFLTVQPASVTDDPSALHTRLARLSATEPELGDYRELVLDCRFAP
T11 sequence (Q04912 310-1400 limits assumed): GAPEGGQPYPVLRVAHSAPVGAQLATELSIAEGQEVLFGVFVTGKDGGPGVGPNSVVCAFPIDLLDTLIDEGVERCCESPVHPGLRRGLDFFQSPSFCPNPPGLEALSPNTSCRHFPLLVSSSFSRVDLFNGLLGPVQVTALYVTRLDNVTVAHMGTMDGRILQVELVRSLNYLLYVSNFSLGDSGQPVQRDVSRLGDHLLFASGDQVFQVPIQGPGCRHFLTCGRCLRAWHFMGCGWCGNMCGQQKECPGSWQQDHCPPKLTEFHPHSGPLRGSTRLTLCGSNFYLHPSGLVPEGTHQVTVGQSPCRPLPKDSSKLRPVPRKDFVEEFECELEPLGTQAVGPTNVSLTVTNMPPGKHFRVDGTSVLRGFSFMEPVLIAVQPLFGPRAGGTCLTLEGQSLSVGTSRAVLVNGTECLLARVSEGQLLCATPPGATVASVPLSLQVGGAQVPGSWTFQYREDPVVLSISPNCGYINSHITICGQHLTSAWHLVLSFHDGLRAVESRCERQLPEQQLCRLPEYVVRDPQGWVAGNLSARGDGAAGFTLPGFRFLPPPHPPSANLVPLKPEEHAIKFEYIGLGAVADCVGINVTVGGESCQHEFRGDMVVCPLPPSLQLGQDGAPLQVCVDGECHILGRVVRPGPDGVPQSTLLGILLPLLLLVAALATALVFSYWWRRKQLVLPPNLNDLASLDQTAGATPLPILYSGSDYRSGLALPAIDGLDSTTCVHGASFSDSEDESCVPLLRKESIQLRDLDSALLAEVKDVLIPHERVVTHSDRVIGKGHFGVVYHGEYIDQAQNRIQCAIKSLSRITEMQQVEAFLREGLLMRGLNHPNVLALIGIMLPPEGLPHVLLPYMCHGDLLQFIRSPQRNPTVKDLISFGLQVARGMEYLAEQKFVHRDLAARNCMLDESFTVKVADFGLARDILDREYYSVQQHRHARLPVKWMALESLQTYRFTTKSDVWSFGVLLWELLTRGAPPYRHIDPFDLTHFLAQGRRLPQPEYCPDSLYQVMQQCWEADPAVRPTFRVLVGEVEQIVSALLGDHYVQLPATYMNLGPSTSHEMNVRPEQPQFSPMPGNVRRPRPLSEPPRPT

[27] = biological target: Receptor-type tyrosine-protein kinase FLT3 (Homo sapiens, UniProt P36888); test: inhibition of FLT3
[28] = biological target: T4, BDNF/NT-3 growth factors receptor; test: inhibition of TRKB
[29] = biological target: T11, Macrophage-stimulating protein receptor; test: inhibition of RON at 10 uM
[30] = biological target: T6, Hepatocyte growth factor receptor; test: Inhibition of c-MET
[31] = biological target: T12, Mitogen-activated protein kinase 8 (Homo sapiens, UniProt P45983); test: inhibition of JNK1a1 at 10 uM
T12 sequence (P45983 whole entry): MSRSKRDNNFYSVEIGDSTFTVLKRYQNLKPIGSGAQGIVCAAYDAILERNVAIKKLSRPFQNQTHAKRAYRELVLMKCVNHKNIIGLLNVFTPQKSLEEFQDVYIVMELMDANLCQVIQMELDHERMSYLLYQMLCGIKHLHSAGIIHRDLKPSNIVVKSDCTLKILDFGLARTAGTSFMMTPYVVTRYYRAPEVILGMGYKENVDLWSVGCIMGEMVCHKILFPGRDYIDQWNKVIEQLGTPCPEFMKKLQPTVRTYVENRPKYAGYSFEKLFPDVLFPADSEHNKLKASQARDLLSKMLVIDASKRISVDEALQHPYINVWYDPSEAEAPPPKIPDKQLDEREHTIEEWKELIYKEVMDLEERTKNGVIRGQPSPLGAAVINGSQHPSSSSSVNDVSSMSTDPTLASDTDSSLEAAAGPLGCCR

[32] = biological target: T12, Mitogen-activated protein kinase 8; test: inhibition of JNK1a1; conditions: concentration not given here
[33] = biological target: Cyclin-dependent kinase 2/cyclin E (Homo sapiens, UniProt P24941); test: Inhibition of CDK2/cyclin E; format: protein-complex assay
[34] = biological target: Insulin-like growth factor 1 receptor (Homo sapiens) (UniProt P08069); test: inhibition of IGF-1R at 10 uM
[35] = biological target: T9, Serine/threonine-protein kinase PLK1; test: inhibition of PLK1
[36] = biological target: T13, Proto-oncogene tyrosine-protein kinase ROS (Homo sapiens, UniProt P08922); test: inhibition of ROS
[37] = inhibition of PKA at 10 uM
[38] = biological target: T14, Mitogen-activated protein kinase 1 (Homo sapiens, UniProt P28482); test: Inhibition of ERK2
T14 sequence (P28482 whole entry): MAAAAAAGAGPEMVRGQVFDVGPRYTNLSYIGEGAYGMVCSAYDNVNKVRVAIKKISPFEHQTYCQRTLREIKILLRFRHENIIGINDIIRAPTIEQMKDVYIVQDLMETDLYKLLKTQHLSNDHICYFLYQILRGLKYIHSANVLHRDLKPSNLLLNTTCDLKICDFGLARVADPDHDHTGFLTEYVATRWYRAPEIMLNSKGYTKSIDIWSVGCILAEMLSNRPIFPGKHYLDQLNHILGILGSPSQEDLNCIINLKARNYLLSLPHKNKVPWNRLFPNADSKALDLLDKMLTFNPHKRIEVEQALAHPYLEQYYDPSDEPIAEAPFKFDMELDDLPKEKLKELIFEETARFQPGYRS

[39] = biological target: T1, Dual specificity mitogen-activated protein kinase kinase 1; test: inhibition of MEK1 at 10 uM
[40] = biological target: T15, Tyrosine-protein kinase SYK (Homo sapiens, UniProt P43405); test: inhibition of SYK
[41] = biological target: Cyclin-dependent kinase 1/cyclin B (Homo sapiens, UniProt P06493); test: Inhibition of CDK1/cyclin B; format: protein-complex assay
[42] = biological target: T13, Proto-oncogene tyrosine-protein kinase ROS; test: inhibition of ROS at 10 uM
[43] = biological target: T8, Vascular endothelial growth factor receptor 2; test: inhibition of KDR
[44] = biological target: T7, Ribosomal protein S6 kinase beta-1; test: inhibition of p70S6K
[45] = biological target: T2, Glycogen synthase kinase-3 beta; test: inhibition of GSK3-beta
[46] = biological target: T15, Tyrosine-protein kinase SYK; test: inhibition of SYK at 10 uM
[47] = Antiproliferative activity against human A375P cells assessed as growth inhibition after 24 hrs by MTT assay; format: functional
In short: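 A375P cells kept in DMEM with 10% FBS and 1% penicillin/streptomycin at 37 °C under 5% CO2. Cells lifted with 0.05% trypsin–0.02% EDTA, seeded at 5 × 10^3 cells/well and left 24 h before dosing. Test compounds given as a 3-fold serial dilution over 12 points. Viability read by MTT reduction, absorbance at 590 nm.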

[48] = biological target: T14, Mitogen-activated protein kinase 1; test: Inhibition of ERK2 at 10 uM

T1 sequence (Q02750 whole entry): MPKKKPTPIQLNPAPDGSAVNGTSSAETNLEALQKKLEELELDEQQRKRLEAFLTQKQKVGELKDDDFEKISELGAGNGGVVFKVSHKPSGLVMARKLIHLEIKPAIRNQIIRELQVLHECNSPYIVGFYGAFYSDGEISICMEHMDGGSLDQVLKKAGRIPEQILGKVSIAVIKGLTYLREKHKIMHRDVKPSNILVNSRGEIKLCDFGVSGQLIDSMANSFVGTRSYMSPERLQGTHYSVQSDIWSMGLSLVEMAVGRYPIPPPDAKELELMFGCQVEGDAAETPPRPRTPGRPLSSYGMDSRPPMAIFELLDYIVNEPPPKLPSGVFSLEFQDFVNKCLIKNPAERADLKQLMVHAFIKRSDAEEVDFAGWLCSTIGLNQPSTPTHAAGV

COc1ccc(Cn2ncc(NC(=O)c3cc(NC(=O)Nc4ccc(Cl)c(C(F)(F)F)c4)ccc3C)c2N)cc1
IC50 [1]: 18.2 nM
inhibition [2]: 1.4%
IC50 [3]: 21.5 nM
inhibition [4]: 6.6%
inhibition [5]: 0.1%
inhibition [6]: 7.7%
inhibition [7]: 97%
IC50 [8]: 4.79 nM
inhibition [9]: 13%
inhibition [10]: 0%
inhibition [11]: 0%
inhibition [12]: 13%
inhibition [13]: 6.3%
inhibition [14]: 1.2%
IC50 [15]: > 20000 nM
inhibition [16]: 0%
inhibition [17]: 0%
inhibition [18]: 13%
inhibition [19]: 100%
IC50 (Aurora kinase A): < 1 nM
inhibition [20]: 0%
inhibition [21]: 0%
IC50 [22]: < 1 nM
GI50 (HS27): > 30000 nM
inhibition [23]: 3.7%
inhibition [24]: 1.5%
inhibition [25]: 16%
IC50 [26]: 277 nM
IC50 [27]: < 1 nM
IC50 [28]: < 1 nM
inhibition [29]: 0%
IC50 [30]: 193 nM
IC50 [31]: 1590 nM
inhibition [32]: 7.1%
IC50 [33]: 2.13 nM
inhibition [34]: 0.7%
IC50 [35]: 167 nM
IC50 [36]: < 1 nM
inhibition [37]: 0%
IC50 [38]: 11400 nM
inhibition [39]: 0%
IC50 [40]: < 1 nM
IC50 [41]: 3.2 nM
inhibition [42]: 0%
IC50 [43]: 9.42 nM
IC50 [44]: < 1 nM
IC50 [45]: 2.73 nM
inhibition [46]: 0%
GI50 [47]: 270 nM
inhibition [48]: 0%
